According to the EternaBench riboswitch data:

System: MS2 coat protein
Assay: apparent Kd, MS2 coat protein; higher = weaker binding; RNA-MaP array; FMN 200 µM where present
In short: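 Two titrations, one without ligand and one with constant ligand, were run with SNAP-549-labelled MS2 coat protein from 0.7 or 1.5 nM, doubling to 3 µM. The targets were designs transcribed by stalled E. coli RNA polymerase on Illumina sequencing-chip clusters, in 100 mM Tris-HCl pH 7.5, 80 mM KCl, 4 mM MgCl2, BSA, DTT, yeast tRNA and Tween-20. The apparent Kd is the median of filtered per-cluster binding-curve fits, with green signal normalised to red-channel RNA signal and control-cluster median Fmax.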

[1] = designed as: OFF switch for flavin mononucleotide, no ligand
[2] = ligand present: flavin mononucleotide, designed as: OFF switch for flavin mononucleotide
[3] = designed as: ON switch for flavin mononucleotide, no ligand
[4] = ligand present: flavin mononucleotide, designed as: ON switch for flavin mononucleotide

| Sequence | apparent Kd [1] | apparent Kd [2] | apparent Kd [3] | apparent Kd [4] |
| --- | --- | --- | --- | --- |
| UGAAAUCAUGUAGGAUAUGCAUGGCGAAGCUACGCAGAAGGACAUGAGGAUCACCCAUGUUCUGGCUACCGAGUUCGGUGGCAA | 22.1 nM | 105 nM | – | – |
| UGAACUAUGUAGAAGGCCCAUAUUUAUAUAUAGGGAGGAUAUACAUGAGGAUCACCCAUGUAUAGAGCAAGAGGACUUGUCAGU | 6.34 nM | 7.07 nM | – | – |
| UGAACUAUGUAGAAGGCCCUCAUGAAAAUGAAGGGAGGAUAUACAUGAGGAUCACCCAUGUGAAGAGCAAGAGGGUUUAACAGA | 149 nM | 172 nM | – | – |
| UGAACUUCAGAGAAGGUCGGAUGGCAACGGUCCGAAGGAUAUCUGGAAACAUGAGGAUCACCCAUGUAACCGGGUGGAUGUCCU | 35 nM | 113 nM | – | – |
| UGACACUUGAGGGUCUCCCUUGACAUGAGGAUCACCCAUGUGCAGGAUAUACGUGUGAUGGUAUAGUAGAAGGGCACUCUAUGU | 27.7 nM | 35.6 nM | – | – |
| UGACCCAUGACAUGAGAUGACAUGAGGAUCACCCAUGUUUACAAGGAUAUGUUGGUCAAAGGUCGGCAGAAGGUGUAAUGGGAU | 49 nM | 128 nM | – | – |
| UGACUAAAUGAAGGAUAUCUAAGCAUAAACCUGAGAGAAGGUCAUUUUUACAUGAGGAUCACCCAUGUUGUGAUUAAUGGGUCA | 88.7 nM | 137 nM | – | – |
| UGACUGAUAUAGAAGGGUAUGUGGGAAUUACAUGAGGAUCACCCAUGUUUUAUAGGAUAUGUAUAUAGUUUUUAAUCAAGUUUA | 48.2 nM | 36.8 nM | – | – |
| UGAGCCUCGUGAGGAUAUACAUGAGGAUCACCCAUGUAAUAGGAUGAACGGUGGAAACACCGAAUGUAGAAGGCACGAGGCUCA | 82.2 nM | 869 nM | – | – |
| UGAGCGACCACAGGAUAUACUUGAGAAGACCGAGUAGAAGGGUGGAAGAGCAUGCAGUGACAUGAGGAUCACCCAUGUGGUUGG | – | – | 97 nM | 65.8 nM |
| UGAUACUAAGAGAAGGUUCAAACUACAUAUUGCAUACAUGAGGAUCACCCAUGUUGGUGAAUAAGAAAGGAUAUUUUACUAUAU | 48.2 nM | 38.2 nM | – | – |
| UGAUAGCACAGAGGAUAUGCGUAGUGUUAUCUCUACAUGAGGAUCACCCAUGUAGAAGGCUGUGCUAUCUAAGUCGGAAACGAU | 6.19 nM | 9.86 nM | – | – |
| UGAUAGGACAGAGGAUAUACCGAUAGGAGAUACUAUCGACUAGUCCUCACAUGAGGAUCACCCAUGUAGAAGGCUGUCCUAUCU | 22.8 nM | 269 nM | – | – |
| UGAUAGGACAGAGGAUAUACGAAAGGCGAUCCAUACAUGAGGAUCACCCAUGUAGAAGGCUGUCCUAUCUAAGUCGGAAACGAC | 84.9 nM | 16.9 nM | – | – |
| UGAUAGGACAGAGGAUAUACGGAUAGGAUCUACUAUCUUCCUUAAAUAACAUGAGGAUCACCCAUGUAGAAGGCUGUCCUAUCU | 18.2 nM | 65.2 nM | – | – |
| UGAUAGGACAGAGGAUAUACGUAUAAAUAUCCUUACAUGAGGAUCACCCAUGUAGAAGGCUGUCCUAUCUAAGUCGGAAACGAC | 5.96 nM | 10.3 nM | – | – |
| UGAUAGGACAGAGGAUAUACGUGCUAGAGAUACUAGCAAAAUAUCCUCACAUGAGGAUCACCCAUGUAGAAGGCUGUCCUAUCU | 18 nM | 83.3 nM | – | – |
| UGAUAGGACAGAGGAUAUGCCGAUAGGAUCUACUAUCGAAGAAUCCUCACAUGAGGAUCACCCAUGUAGAAGGCUGUCCUAUCC | 8.68 nM | 39.5 nM | – | – |
| UGAUAUGUAGUAGGAUAUCAGGUUACAUGAGGAUCACCCAUGUUAGAUUGGUGGAUAGAUGUUGAUGAGAAGGACUUUUGAGUU | 79.6 nM | 100 nM | – | – |
| UGAUCUUACAUGAGGAUCACCCAUGUAGGCCAGUAACUAACCAGAAGGCACGUAGAGUAAAACAGUGAGGAUAUGGAUGACAUA | – | – | 11.7 nM | 6.32 nM |
| UGAUCUUGGGUCAGGAUAUGCUGGUAUUUUUGCCAGCAGAAGGGACAUGAGGAUCACCCAUGUUCUUGGUUUUU | 11.7 nM | 14.9 nM | – | – |
| UGAUUUCAUGUAGGAUAUGCAUGGCGAAGCUACGCAGAAGGACAUGAGGAUCACCCAUGUUUUAGCGUCUGAGUAUAGAUUCUA | 140 nM | 158 nM | – | – |
| UGCACAUGAGGAUCACCCAUGUAUUGUUCGGUUAAUAGAAGUGAGGAUAUGCUUAAAAUAAGGUAGCAGAAGGCACUGGGUUCA | – | – | 27.8 nM | 29.6 nM |
| UGCAGGUGAGGAUAUGCGGGCGAGCUAACAUAAGCAUCGAAGCAGAAGGCACAUGAGGAUCACCCAUGUAGUCC | 18.9 nM | 28 nM | – | – |
| UGCAUGCUAGGAUAUACGAAACAUUAGGGUUCUUUGUAUGAACAUGAGGAUCACCCAUGUAGAAGGAGCGUGCU | 117 nM | 296 nM | – | – |
| UGCCAGGAGGAGAAGGGAGCACAUGAGGAUCACCCAUGUGGUCCGGGCUGCUCAGGAUAUCCUAACUGUACGCAUUACUACGAA | 119 nM | 23.2 nM | – | – |
| UGCCAGUUAGGAUAUGCACGCGCCGGUGACCUGCUACGGCUACAUGAGGAUCACCCAUGUAGAAGGAACUGGGC | 19.6 nM | 20.2 nM | – | – |

| Sequence | apparent Kd [1] | apparent Kd [2] | apparent Kd [3] | apparent Kd [4] |
| --- | --- | --- | --- | --- |
| UGCCUUGAGUAGAAGGGCUGUGCUGUGGCACUGAGUCCUCUCGACAUGAGGAUCACCCAUGUAGAGCAGGAUAUACUCGGAUAA | 5.78 nM | 7.3 nM | – | – |
| UGCGUACAAGCAAACAUGAGGAUCACCCAUGUGGUCUUAUGCGAGGAUAUCGGGAAGGAGGAUUCCGAGAAGGUGCGGUGAGCC | – | – | 31.4 nM | 26.5 nM |
| UGCGUGGUCACAGGAUAUGCAAGAUAAACUUUAGCAGAAGGGUGAUCAAUCAGCUCAAUACCACAUGAGGAUCACCCAUGUCUA | – | – | 53.4 nM | 258 nM |
| UGCGUUAAGCCCUUAAGUCGUCAACAUGAGGAUCACCCAUGUAGAAGGCAGCGGACGCAGCCGGCUGAGGAUAUACAUGUAGGU | 7.9 nM | 10.5 nM | – | – |
| UGCUAAUUGUAGAAGGGUGACAUGAGGAUCACCCAUGUGCACGCGCGAUUUACGGCGCGCGUGCCACAGGAUAUACAGUUGAGU | – | – | 58.1 nM | 34.6 nM |
| UGCUACGGAGGAUAUACAUGAGGAUCACCCAUGUGAGAGAUUUGGCCGAGAGGCCAGUGUAGAAGGCCGUAGCU | 68.9 nM | 416 nM | – | – |
| UGCUACGUUUCGUAGCAGUGUCAUCGAGAAGGCCCUGACAUGAGGAUCACCCAUGUUGUUACAUGGGAGGAUAUCGAUGAUACC | – | – | 11.8 nM | 5.25 nM |
| UGCUAGUCAGGAUAUACGAACAUGUCAAAAGACGUGAAGGGACAUGAGGAUCACCCAUGUAGAAGGGACUAGCC | 33.2 nM | 162 nM | – | – |
| UGCUGUGUCAGAGGAUAUACUCUAAUAAUCCAUUGCAAAUAGCGAUGGACAUGAGGAUCACCCAUGUAGAAGGCUGGCACAGCA | 70.2 nM | 152 nM | – | – |
| UGGAACAUGGGAGGAUAUGGGAUGAUAACAUGAGGAUCACCCAUGUUAAAGAUGCCGAGAGGCAACUAGAAGGCCCAUGUUCCU | – | – | 368 nM | 60.5 nM |
| UGGACUGGGCAGAAGGGACAUGAGGAUCACCCAUGUCUUGGGCUACUUCAGUCAGGAUAUGCCCAUUGAAUAUCCGUGCAACAA | 15.4 nM | 76.9 nM | – | – |
| UGGAUCAUCGGAGGAUAUCAUGUAUAUACAUGAGGAUCACCCAUGUCGAUGGAGACAUCGGAGAUUGAGAAGGCCGAUGAUCCU | – | – | 910 nM | 30.5 nM |
| UGGAUCAUGGGAGGAUAUCCUCAAGAGACAUGAGGAUCACCCAUGUAUUAUAUGCCUCAUGGCAUGGAGAAGGCCCAUGAUCCU | – | – | 176 nM | 161 nM |
| UGGAUCAUGGGAGGAUAUGGGAAGAUACAUGAGGAUCACCCAUGUUUAAGAAUGCCGAGAGGCAACUAGAAGGCCCAUGAUCCU | – | – | 1090 nM | 47.9 nM |
| UGGAUGGUAUGAGGAUAUGCGCGUGAAACGCGCGCAGAAGGCAUGUCAAUAGACAUGAGGAUCACCCAUGUAUUAUCCAUCCAA | – | – | 258 nM | 15.8 nM |
| UGGAUGUGGGUUCCACAUGAGGAUCACCCAUGUACCGAUGAGAGAAGGCACUCUAGUACCUAGAGUGAGGAUAUCUACAUUCAA | 4.32 nM | 9.75 nM | – | – |
| UGGCCUUUAGGAUAUCGGGUCUUUAACAUGAGGAUCACCCAUGUGGCACUCUCUUGAGAACGAGAAGGAAAACCCG | 23.2 nM | 23.7 nM | – | – |
| UGGCGCAUGUGAGGAUAUAGUGGGUAGUAACUACUAGAAGGUACAUGAGGAUCACCCAUGUACUUGGGUUUGUCAGGAACUCCU | 6.57 nM | 8.33 nM | – | – |
| UGGCGUUGAGGAUAUACAUUGAAUAAGAUUCAUGUAAAACUACAUGAGGAUCACCCAUGUAGAAGGCAAUGCCU | 16.9 nM | 27.7 nM | – | – |
| UGGGACUAGGGAGGAUAUGGGAAGAUACAUGAGGAUCACCCAUGUUUAAGAAUGCCGAGAGGCAACUAGAAGGCCCUAGUACCU | – | – | 446 nM | 20.4 nM |
| UGGGUAAAUGUAGGAUAUCUAUAUUAAUAAUAUGGAGAAGGACAUGAGGAUCACCCAUGUACAGGGAAUUACCCAUUUCCUCUC | 275 nM | 556 nM | – | – |
| UGGGUAAGUGUAGGAUAUUUAUAUUAAUAGUAUGGAGAAGGACAUGAGGAUCACCCAUGUACAGGAAGUUGCCCAUUUCCUCUC | 579 nM | 495 nM | – | – |
| UGGGUUGUUGUGAGGAUAUACUGUUUGUUUUGUUUGUAGAAGGUACAUGAGGAUCACCCAUGUUGGUUGUGGUU | 262 nM | 228 nM | – | – |
| UGGUACAUCAUAGGAUAUCGUGUGUAAACAUGAGGAUCACCCAUGUCAUCCGAGAGUAUAUCGACCGAGAAGGGUGAUGUACCU | – | – | 24.1 nM | 33.3 nM |
| UGGUACAUGGGAGGAUAUCAUGUAGUAACAUGAGGAUCACCCAUGUCGAUGGAGACAUCGGAGAUUGAGAAGGCCCAUGUACCU | – | – | 921 nM | 32.5 nM |
| UGGUACAUGGGAGGAUAUCCUCAAGAGACAUGAGGAUCACCCAUGUAUUAUAUGCCUCAUGGCAUGGAGAAGGCCCAUGUACCU | – | – | 179 nM | 153 nM |
| UGGUACAUGGGAGGAUAUGGGUUGUUAACAUGAGGAUCACCCAUGUUAUGCCGAAAGGCAAAGAACUAGAAGGCCCAUGUACCU | – | – | 21.9 nM | 16.4 nM |
